Legend:
Rattus norvegicus [1] = test: Hemodynamic effect in anesthetized Sprague-Dawley rat assessed as decrease in mean arterial pressure at 10 mg/kg after 90 mins; type: functional, Artery; parameters: scale not given: the % may be the effect or the level left
How it was run: (§1)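 Inactin-anesthetized rats; femoral artery catheters for MAP, HR and blood sampling; femoral vein for dosing and saline; LV transducer catheter for LVP/dP/dt. PVR = MAP/PBF. After 30-min control period, vehicle (10% DMSO/PEG400, 1 mL/kg) or compound infused i.v. as three ascending doses, 3, 10, 30 mg/kg, each over 30 min. Changes versus time 0 baseline; mean of three animals.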

Rattus norvegicus [2] = test: Hemodynamic effect in anesthetized Sprague-Dawley rat assessed as increase in cardiac contractility at 10 mg/kg after 90 mins; type: functional, Heart; how it was run: as §1
Rattus norvegicus [3] = test: Hemodynamic effect in anesthetized Sprague-Dawley rat assessed as decrease in peripheral vascular resistance at 10 mg/kg after 90 mins; type: functional; parameters: scale not given: the % may be the effect or the level left; how it was run: as §1
[4] = Drug level in anesthetized Sprague-Dawley rat assessed end of infusion plasma concentration at 10 mg/kg after 90 mins; type: ADME, organism-based; parameters: dose 10 mg/kg; settings: iv; how it was run: as §1
[5] = target: Mitogen-activated protein kinase 8 (Homo sapiens, UniProt P45983); test: Inhibition of JNK1
Chain of Mitogen-activated protein kinase 8 (P45983 whole entry): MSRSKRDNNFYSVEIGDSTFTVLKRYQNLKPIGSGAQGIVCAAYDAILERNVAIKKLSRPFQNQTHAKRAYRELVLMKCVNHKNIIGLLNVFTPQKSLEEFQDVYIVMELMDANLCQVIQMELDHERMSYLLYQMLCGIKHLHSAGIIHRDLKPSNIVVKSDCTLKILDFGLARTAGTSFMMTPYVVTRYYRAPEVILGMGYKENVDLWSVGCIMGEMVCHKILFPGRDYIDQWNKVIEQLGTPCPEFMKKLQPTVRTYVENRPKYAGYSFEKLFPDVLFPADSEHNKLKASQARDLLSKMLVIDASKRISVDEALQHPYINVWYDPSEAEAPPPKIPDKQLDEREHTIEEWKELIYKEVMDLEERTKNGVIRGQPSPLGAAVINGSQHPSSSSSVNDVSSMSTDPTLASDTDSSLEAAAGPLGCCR

Rattus norvegicus [6] = test: Hemodynamic effect in anesthetized Sprague-Dawley rat assessed as decrease in heart rate at 10 mg/kg after 90 mins; type: functional; parameters: scale not given: the % may be the effect or the level left; how it was run: as §1

Structure (SMILES) | Activity (Rattus norvegicus [1]) [%] | Activity (Rattus norvegicus [2]) [%] | Activity (Rattus norvegicus [3]) [%] | concentration at 1.5 h [4] [ng/mL] | IC50 [5] [nM] | Activity (Rattus norvegicus [6]) [%]
CS(=O)(=O)c1ccc(CNC(=O)c2cc(N)c(C#N)c(-c3ccsc3)n2)cc1 | 23 | – | – | – | – | –
CC(C)Oc1nc(C(=O)N(C)Cc2ccc(S(C)(=O)=O)cc2)cc(N)c1C#N | – | 41 | 46 | 23600 | 6400 | –
CCOc1nc(C(=O)NCCNc2ccc([N+](=O)[O-])cn2)cc(N)c1C#N | 20 | 12 | – | – | 61 | –
CCOc1nc(C(=O)NCc2ccc([S+]([O-])c3ccccc3)cc2)cc(N)c1C#N (stereo not drawn) | 24 | 24 | – | – | 50 | –
COc1cc[nH]c1/C=C1\C(=O)Nc2cccc(C#CC(O)c3ccc(OCCCN(C)C)cc3)c21 (stereo not drawn) | 23 | -20 | – | – | 34 | 11
CS(=O)(=O)c1ccc(CNC(=O)c2cc(N)c(C#N)c(OCC3CC3)n2)cc1 | 24 | – | – | 8200 | – | –
CS(=O)(=O)c1ccc(CNC(=O)c2cc(N)c(C#N)c(NC3CCCC3)n2)cc1 | 18 | 13 | – | 10500 | – | 6
CCOc1nc(C(=O)NCc2ccc(S(C)(=O)=O)cc2)cc(N)c1Cl | 20 | <15 | 51 | 14700 | – | <15
CCOc1nc(C(=O)NCc2ccc(S(=O)(=O)c3ccccc3)cc2)cc(N)c1C#N | 24 | – | – | – | 130 | 11
CC(C)Oc1nc(C(=O)NCc2ccc(S(C)(=O)=O)cc2)cc(O)c1C#N | <15 | – | – | 39900 | > 10000 | –
CCOc1nc(C(=O)NCc2cnccc2Cl)cc(N)c1C#N | 23 | < -15 | – | – | 30 | –
CCOc1nc(C(=O)NCc2ccc(S(C)(=O)=O)cc2)cc(N)c1C#N | 41 | <15 | 25 | 19300 | – | <15
CCCn1c(C2CCNCC2)nc(-c2ccc(Cl)c(Cl)c2)c1-c1ccnc(NC2CCCCC2)n1 | 30 | – | – | 9000 | – | 22

— ChEMBL document CHEMBL1138387, “Hemodynamic effects of potent and selective JNK inhibitors in anesthetized rats: implication for targeting protein kinases in metabolic diseases” (Bioorg Med Chem Lett, 2007)
